Laboratory results as given in ChEMBL document CHEMBL3616436, “Synthesis, cytotoxicity and antimicrobial activity of thiourea derivatives incorporating 3-(trifluoromethyl)phenyl moiety” (Eur J Med Chem, 2015).
Converted amounts (≈) assume the structure as drawn. The source made the active and inactive calls. The calls are words filed in the database; no cut-off is given here.

Columns and labels:
Staphylococcus aureus [1] = test: Antimicrobial activity against Staphylococcus aureus NCTC 4163 at 400 ug after 18 hrs by disc-diffusion method; format: functional; details: NCTC 4163, 18 h, read-out: IZ
Outline: (§1)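 Disc diffusion on Mueller-Hinton II agar per CLSI; 9 mm paper discs loaded with 400 µg compound from DMSO solution, dried, placed on agar; growth inhibition zone diameter read after 18 h at 35°C.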

[2] = Cytotoxicity against human MT4 cells; format: cell-based
Bacillus subtilis = test: Antimicrobial activity against Bacillus subtilis ATCC 6633 at 400 ug after 18 hrs by disc-diffusion method; format: functional; details: ATCC 6633, 18 h, read-out: IZ; outline: as §1
[3] = Cytotoxicity against African green monkey Vero 76 cells assessed as cell viability after 48 to 96 hrs by crystal violet staining; format: cell-based; details: chlorocebus sabaeus
Poliovirus 1 = test: Antiviral activity against Poliovirus type 1 ATCC VR-1562 infected in African green monkey Vero 76 cells assessed as reduction of virus-plaque formation after 2 days by crystal violet staining; format: functional, organism-based; details: Enterovirus C, ATCC VR-1562, Vero, 48 h
Proteus vulgaris = test: Antimicrobial activity against Proteus vulgaris NCTC 4635 at 400 ug after 18 hrs by disc-diffusion method; format: functional; outline: as §1
Staphylococcus aureus [4] = test: Antimicrobial activity against Staphylococcus aureus NCTC 4163 after 18 hrs by twofold serial microdilution method; format: functional; details: NCTC 4163, 18 h
Staphylococcus aureus [5] = test: Antimicrobial activity against Staphylococcus aureus ATCC 25923 after 18 hrs by twofold serial microdilution method; format: functional; details: ATCC 25923, 18 h
Yellow fever virus = test: Antiviral activity against Yellow fever virus 17D infected in BHK cells assessed as protection against virus-induced cytopathogenicity after 3 to 4 days by MTT assay; format: functional, cell-based
Coxsackievirus B5 = test: Antiviral activity against Human coxsackievirus B5 ATCC VR-29 infected in African green monkey Vero 76 cells assessed as reduction of virus-plaque formation after 3 days by crystal violet staining; format: functional, organism-based; details: Enterovirus B, ATCC VR-29, Vero, 72 h
Outline: (§2)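 Plaque reduction: Vero-76 at 2x10^5 cells/well grown to confluent monolayers, infected 2 h at 50–100 PFU/well; after removing unadsorbed virus, overlay of D-MEM, 1% inactivated FBS, 0.75% methylcellulose with or without serial compound dilutions; 3 days at 37°C, fixed and stained with crystal violet in 50% ethanol, plaques counted; EC50 by linear regression.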

[6] = Antiviral activity against Bovine viral diarrhea virus 1-NADL ATCC VR-534 infected in MDBK cells assessed as protection against virus-induced cytopathogenicity after 3 to 4 days by MTT assay; format: functional, cell-based; details: Bovine viral diarrhea virus isolates and strains, ATCC VR-534, MDBK
Outline: (§3)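 Cells seeded in 96-well plates (BHK 5x10^4, MDBK 3x10^4 cells/well), grown overnight to confluence, infected at m.o.i. 0.01 (BHK for Reo-1, MDBK for BVDV); serial compound dilutions in maintenance medium with 0.5% inactivated FBS added after 1 h; viability by MTT after 3–4 days at 37°C; EC50 for 50% protection by linear regression.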

Staphylococcus aureus [7] = test: Antimicrobial activity against Staphylococcus aureus ATCC 6538 at 400 ug after 18 hrs by disc-diffusion method; format: functional; details: ATCC 6538, 18 h, read-out: IZ; outline: as §1
[8] = tested on: Vesicular stomatitis virus; test: Antiviral activity against Vesicular stomatitis virus ATCC VR 1540 infected in African green monkey Vero 76 cells assessed as reduction of virus-plaque formation after 2 days by crystal violet staining; format: functional, organism-based; details: ATCC VR 1540, Vero, 48 h
Staphylococcus aureus [9] = test: Antimicrobial activity against Staphylococcus aureus ATCC 25923 at 400 ug after 18 hrs by disc-diffusion method; format: functional; details: ATCC 25923, 18 h, read-out: IZ; outline: as §1
[10] = tested on: Staphylococcus epidermidis; test: Antimicrobial activity against Staphylococcus epidermidis ATCC 35984 at 400 ug after 18 hrs by disc-diffusion method; format: functional; details: ATCC 35984, 18 h, read-out: IZ; outline: as §1
Enterococcus hirae = test: Antimicrobial activity against Enterococcus hirae ATCC 10541 at 400 ug after 18 hrs by disc-diffusion method; format: functional; details: ATCC 10541, 18 h, read-out: IZ; outline: as §1
Staphylococcus aureus [11] = test: Antimicrobial activity against Staphylococcus aureus ATCC 29213 at 400 ug after 18 hrs by disc-diffusion method; format: functional; details: ATCC 29213, 18 h, read-out: IZ; outline: as §1
Micrococcus luteus [12] = test: Antimicrobial activity against Micrococcus luteus ATCC 10240 at 400 ug after 18 hrs by disc-diffusion method; format: functional; details: ATCC 10240, 18 h, read-out: IZ; outline: as §1
Vaccinia virus = test: Antiviral activity against Human Vaccinia virus ATCC VR-1549 infected in African green monkey Vero 76 cells assessed as reduction of virus-plaque formation after 3 days by crystal violet staining; format: functional, organism-based; details: Orthopoxvirus vaccinia, ATCC VR-1549, Vero, 72 h
[13] = tested on: Human immunodeficiency virus 1; test: Antiviral activity against HIV1 3B infected in human MT4 cells assessed as protection against virus-induced cytopathogenicity by MTT assay; format: functional, organism-based; details: Human immunodeficiency virus 1, 3B
[14] = tested on: Staphylococcus epidermidis; test: Antimicrobial activity against Staphylococcus epidermidis ATCC 12228 at 400 ug after 18 hrs by disc-diffusion method; format: functional; details: ATCC 12228, 18 h, read-out: IZ; outline: as §1
[15] = tested on: Staphylococcus epidermidis; test: Antimicrobial activity against Staphylococcus epidermidis ATCC 12228 after 18 hrs by twofold serial microdilution method; format: functional; details: ATCC 12228, 18 h
[16] = tested on: Mycobacterium tuberculosis; test: Antimycobacterial activity against Mycobacterium tuberculosis H37Rv ATCC 25618; format: functional
Outline: (§4)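 Classical test-tube successive-dilution method in Youmans' modification of Proskauer and Beck liquid medium with 10% bovine serum. Inoculum came from 14-day cultures. DMSO stock was 10 mg/mL, diluted geometrically in medium. Tubes were incubated at 37 °C. Concentrations tested were 3.1, 6.2, 12.5, 25, 50 and 100 µg/ml. MIC is the minimum concentration inhibiting growth relative to compound-free tubes.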

Bacillus cereus = test: Antimicrobial activity against Bacillus cereus ATCC 11778 at 400 ug after 18 hrs by disc-diffusion method; format: functional; details: ATCC 11778, 18 h, read-out: IZ; outline: as §1
[17] = tested on: Mammalian orthoreovirus 1; test: Antiviral activity against Reovirus type-1 ATCC VR-214 infected in BHK cells assessed as protection against virus-induced cytopathogenicity after 3 to 4 days by MTT assay; format: functional, cell-based; details: Mammalian orthoreovirus 1, ATCC VR-214, BHK; outline: as §3
Staphylococcus aureus [18] = test: Antimicrobial activity against Staphylococcus aureus ATCC 6538 after 18 hrs by twofold serial microdilution method; format: functional; details: ATCC 6538, 18 h
[19] = tested on: Mycobacterium tuberculosis; test: Antimycobacterial activity against drug-sensitive Mycobacterium tuberculosis Spec. 192; format: functional; outline: as §4
[20] = tested on: Staphylococcus epidermidis; test: Antimicrobial activity against Staphylococcus epidermidis ATCC 35984 after 18 hrs by twofold serial microdilution method; format: functional; details: ATCC 35984, 18 h
Micrococcus luteus [21] = test: Antimicrobial activity against Micrococcus luteus ATCC 9341 at 400 ug after 18 hrs by disc-diffusion method; format: functional; details: ATCC 9341, 18 h, read-out: IZ; outline: as §1
Enterococcus faecalis = test: Antimicrobial activity against Enterococcus faecalis ATCC 29212 at 400 ug after 18 hrs by disc-diffusion method; format: functional; outline: as §1
Human alphaherpesvirus 1 = test: Antiviral activity against Human herpesvirus 1 KOS ATCC VR-1493 infected in African green monkey Vero 76 cells assessed as reduction of virus-plaque formation after 3 days by crystal violet staining; format: functional, organism-based; details: Human alphaherpesvirus 1, KOS ATCC VR1493, Vero, 72 h; outline: as §2
Staphylococcus aureus [22] = test: Antimicrobial activity against Staphylococcus aureus ATCC 29213 after 18 hrs by twofold serial microdilution method; format: functional; details: ATCC 29213, 18 h
[23] = Cytotoxicity against bovine MDBK cells assessed as cell viability after 48 to 96 hrs by MTT assay; format: cell-based, Bos taurus; details: cattle
[24] = Cytotoxicity against BHK cells assessed as cell viability after 48 to 96 hrs by MTT assay; format: cell-based, Mesocricetus auratus; details: hamster

Structure (SMILES) | zone of inhibition at 400 µg/disc (Staphylococcus aureus [1]) [mm] | CC50 [2] [µM] | zone of inhibition at 400 µg/disc (Bacillus subtilis) [mm] | CC50 [3] [µM] | EC50 (Poliovirus 1) [µM] | MIC (Staphylococcus aureus [4]) [µg/mL] | MIC (Staphylococcus aureus [5]) [µg/mL] | EC50 (Yellow fever virus) [µM] | EC50 (Coxsackievirus B5) [µM] | EC50 [6] [µM] | zone of inhibition at 400 µg/disc (Staphylococcus aureus [7]) [mm] | EC50 [8] [µM] | zone of inhibition at 400 µg/disc (Staphylococcus aureus [9]) [mm] | zone of inhibition at 400 µg/disc [10] [mm] | zone of inhibition at 400 µg/disc (Enterococcus hirae) [mm] | zone of inhibition at 400 µg/disc (Staphylococcus aureus [11]) [mm] | zone of inhibition at 400 µg/disc (Micrococcus luteus [12]) [mm] | EC50 (Vaccinia virus) [µM] | EC50 [17] [µM] | CC50 [24] [µM] | also measured
FC(F)(F)c1cccc(NC(=S)Nc2ccccc2)c1 | 24 | 39 | 21 | 39 | > 39 | 16 (≈ 54 µM) | 16 (≈ 54 µM) | > 41 | > 39 | > 49 | 21 | > 39 | 23 | 23 | 25 | 23 | 22 | > 39 | > 41 | 41 | zone of inhibition at 400 µg/disc (Proteus vulgaris; NCTC 4635, 18 h, read-out: IZ): 11 mm; EC50 [13]: > 39 µM; zone of inhibition at 400 µg/disc [14]: 23 mm; MIC [15]: 32 µg/mL (≈ 108 µM); MIC [16]: 50 µg/mL (≈ 169 µM); zone of inhibition at 400 µg/disc (Bacillus cereus): 22 mm; MIC (Staphylococcus aureus [18]): 16 µg/mL (≈ 54 µM); MIC [19]: 50 µg/mL (≈ 169 µM); MIC [20]: 16 µg/mL (≈ 54 µM); zone of inhibition at 400 µg/disc (Micrococcus luteus [21]): 24 mm; zone of inhibition at 400 µg/disc (Enterococcus faecalis; ATCC 29212, 18 h, read-out: IZ): 15 mm; EC50 (Human alphaherpesvirus 1): > 39 µM; MIC (Staphylococcus aureus [22]): 16 µg/mL (≈ 54 µM); CC50 [23]: 49 µM
Nc1nc2c(ncn2COCCO)c(=O)[nH]1 [ACYCLOVIR] |  |  |  | 13 |  |  |  |  |  |  |  |  |  |  |  |  |  |  |  |  | 
O=C1Nc2ccc(Cl)cc2[C@@](C#CC2CC2)(C(F)(F)F)O1 [EFAVIRENZ] |  | 40 |  |  |  |  |  |  |  |  |  |  |  |  |  |  |  |  |  |  | 
C[C@@]1(O)[C@H](O)[C@@H](CO)O[C@H]1n1ccc(N)nc1=O |  |  |  | > 100 | 7.3 |  |  |  | 18 |  |  |  |  |  |  |  |  |  | 16 | > 10 | 
CCNC(=S)Nc1cccc(C(F)(F)F)c1 | 14 | > 100 | 15 | > 100 | > 100 | 256 (≈ 1030 µM) | 128 (≈ 516 µM) | > 100 | > 100 | > 100 | 14 | > 100 | 15 | 13 | 13 | 19 | 13 | > 100 | > 100 | > 100 | inhibition zone (IZ) (Proteus vulgaris): inactive; EC50 [13]: > 100 µM; zone of inhibition at 400 µg/disc [14]: 14 mm; MIC [15]: 256 µg/mL (≈ 1030 µM); MIC [16]: > 100 µg/mL; zone of inhibition at 400 µg/disc (Bacillus cereus): 15 mm; MIC (Staphylococcus aureus [18]): 256 µg/mL (≈ 1030 µM); MIC [19]: > 100 µg/mL; MIC [20]: 512 µg/mL (≈ 2060 µM); zone of inhibition at 400 µg/disc (Micrococcus luteus [21]): 13 mm; inhibition zone (IZ) (Enterococcus faecalis): inactive; EC50 (Human alphaherpesvirus 1): > 100 µM; MIC (Staphylococcus aureus [22]): 256 µg/mL (≈ 1030 µM); CC50 [23]: > 100 µM
